Measured values gathered from unrelated publications.
Compare with care: the assays were run in different laboratories.
Target: Mitogen-activated protein kinase 12 (MAPK12, Homo sapiens, UniProt P53778)
One construct used (P53778 1-367): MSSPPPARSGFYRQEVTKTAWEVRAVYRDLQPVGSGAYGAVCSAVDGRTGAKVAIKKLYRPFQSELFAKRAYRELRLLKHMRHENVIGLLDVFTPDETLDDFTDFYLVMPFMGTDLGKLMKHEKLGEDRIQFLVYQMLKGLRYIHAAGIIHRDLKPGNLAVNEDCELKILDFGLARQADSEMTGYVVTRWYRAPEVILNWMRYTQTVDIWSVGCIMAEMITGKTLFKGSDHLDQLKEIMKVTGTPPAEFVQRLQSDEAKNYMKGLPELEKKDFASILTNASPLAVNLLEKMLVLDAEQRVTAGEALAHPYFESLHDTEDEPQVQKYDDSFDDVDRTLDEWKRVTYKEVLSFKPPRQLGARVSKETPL

Compound	assay	setting	measurement	result
Cn1cncc1[C@](O)(COc1ccc(C#N)cc1-c1ccc(OC(F)(F)F)cc1)c1ccc(C#N)cc1	cell-free assay, competition with immobilised ligand	1 µM	remaining binding	100%
Cn1cc(-c2cccc(N3CCc4c(sc5c4CC(C)(C)C5)C3=O)c2CO)cc(Nc2ccncn2)c1=O	enzyme activity, inhibitor	1 µM	inhibition	11%
Cc1nn(C)cc1-c1nc2c(N3CCN(Cc4ccc(Cl)cc4)CC3)c(Cl)cnc2[nH]1	binding, competition with immobilised ligand	1 µM	remaining binding	100%
COc1ncccc1-c1cnn2ccc(N3CCN(C(=O)OC(C)C)CC3)nc12	binding, competition with immobilised ligand	1 µM	remaining binding	100%
CC(C)(C)c1cc(C=C(C#N)C#N)cc(Br)c1O	enzyme activity, inhibitor	0.5 µM	remaining activity	102%
Cn1cc(-c2cc(F)cc(N3CCn4c(cc5c4CCCC5)C3=O)c2CO)cc(Nc2ccc(N3CCN(C4COC4)CC3)cn2)c1=O	enzyme activity, inhibitor	0.1 µM	inhibition	16%
O=c1[nH]c2ccccc2n1C1CCN(Cc2ccc(-c3[nH]c4cc5ncnc5cc4nc3-c3ccccc3)cc2)CC1	cell-free assay	0.5 µM	remaining signal	93.1%
Nc1ncc(-c2nc(N3CCOCC3)nc(N3CCOCC3)n2)c(C(F)F)n1	binding, competition with immobilised ligand	10 µM	remaining binding	100%
